Assay outcomes as filed in PubChem BioAssay.
This is a sample that favours compounds with a hit; in the whole collection about 5.8% have one here.
Pyk2 oligo antag – Pyk2 (human) oligomerization antagonism | AID 1347419 | Q14289 | z-score (the deposit names both 25 µM and 10 µM) | Q293 cells, Pyk2 FERM NanoBiT luminescence; hits give low values | 0.83% of 99,000 active;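 active = Z-score of -3 or lower, scaled per plate to the spread of control and sample wells; inactive = z-score above -3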;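 also: negative z-score means lost luminescence so less FERM oligomerization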
Cav3 T inh – blocks human Cav3.2 T-type calcium channel; O95180; Cav3.2-expressing cells, Fluo-4 calcium fluorescence FDSS; hits give low values; 4% of 100,000 active; B-score at 10 µM;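 active = single-dose well whose peak fluorescence ratio is a statistical outlier from its plate by either plate-standardised score or position-corrected B-score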
Target sequence (O95180 whole entry, looked up): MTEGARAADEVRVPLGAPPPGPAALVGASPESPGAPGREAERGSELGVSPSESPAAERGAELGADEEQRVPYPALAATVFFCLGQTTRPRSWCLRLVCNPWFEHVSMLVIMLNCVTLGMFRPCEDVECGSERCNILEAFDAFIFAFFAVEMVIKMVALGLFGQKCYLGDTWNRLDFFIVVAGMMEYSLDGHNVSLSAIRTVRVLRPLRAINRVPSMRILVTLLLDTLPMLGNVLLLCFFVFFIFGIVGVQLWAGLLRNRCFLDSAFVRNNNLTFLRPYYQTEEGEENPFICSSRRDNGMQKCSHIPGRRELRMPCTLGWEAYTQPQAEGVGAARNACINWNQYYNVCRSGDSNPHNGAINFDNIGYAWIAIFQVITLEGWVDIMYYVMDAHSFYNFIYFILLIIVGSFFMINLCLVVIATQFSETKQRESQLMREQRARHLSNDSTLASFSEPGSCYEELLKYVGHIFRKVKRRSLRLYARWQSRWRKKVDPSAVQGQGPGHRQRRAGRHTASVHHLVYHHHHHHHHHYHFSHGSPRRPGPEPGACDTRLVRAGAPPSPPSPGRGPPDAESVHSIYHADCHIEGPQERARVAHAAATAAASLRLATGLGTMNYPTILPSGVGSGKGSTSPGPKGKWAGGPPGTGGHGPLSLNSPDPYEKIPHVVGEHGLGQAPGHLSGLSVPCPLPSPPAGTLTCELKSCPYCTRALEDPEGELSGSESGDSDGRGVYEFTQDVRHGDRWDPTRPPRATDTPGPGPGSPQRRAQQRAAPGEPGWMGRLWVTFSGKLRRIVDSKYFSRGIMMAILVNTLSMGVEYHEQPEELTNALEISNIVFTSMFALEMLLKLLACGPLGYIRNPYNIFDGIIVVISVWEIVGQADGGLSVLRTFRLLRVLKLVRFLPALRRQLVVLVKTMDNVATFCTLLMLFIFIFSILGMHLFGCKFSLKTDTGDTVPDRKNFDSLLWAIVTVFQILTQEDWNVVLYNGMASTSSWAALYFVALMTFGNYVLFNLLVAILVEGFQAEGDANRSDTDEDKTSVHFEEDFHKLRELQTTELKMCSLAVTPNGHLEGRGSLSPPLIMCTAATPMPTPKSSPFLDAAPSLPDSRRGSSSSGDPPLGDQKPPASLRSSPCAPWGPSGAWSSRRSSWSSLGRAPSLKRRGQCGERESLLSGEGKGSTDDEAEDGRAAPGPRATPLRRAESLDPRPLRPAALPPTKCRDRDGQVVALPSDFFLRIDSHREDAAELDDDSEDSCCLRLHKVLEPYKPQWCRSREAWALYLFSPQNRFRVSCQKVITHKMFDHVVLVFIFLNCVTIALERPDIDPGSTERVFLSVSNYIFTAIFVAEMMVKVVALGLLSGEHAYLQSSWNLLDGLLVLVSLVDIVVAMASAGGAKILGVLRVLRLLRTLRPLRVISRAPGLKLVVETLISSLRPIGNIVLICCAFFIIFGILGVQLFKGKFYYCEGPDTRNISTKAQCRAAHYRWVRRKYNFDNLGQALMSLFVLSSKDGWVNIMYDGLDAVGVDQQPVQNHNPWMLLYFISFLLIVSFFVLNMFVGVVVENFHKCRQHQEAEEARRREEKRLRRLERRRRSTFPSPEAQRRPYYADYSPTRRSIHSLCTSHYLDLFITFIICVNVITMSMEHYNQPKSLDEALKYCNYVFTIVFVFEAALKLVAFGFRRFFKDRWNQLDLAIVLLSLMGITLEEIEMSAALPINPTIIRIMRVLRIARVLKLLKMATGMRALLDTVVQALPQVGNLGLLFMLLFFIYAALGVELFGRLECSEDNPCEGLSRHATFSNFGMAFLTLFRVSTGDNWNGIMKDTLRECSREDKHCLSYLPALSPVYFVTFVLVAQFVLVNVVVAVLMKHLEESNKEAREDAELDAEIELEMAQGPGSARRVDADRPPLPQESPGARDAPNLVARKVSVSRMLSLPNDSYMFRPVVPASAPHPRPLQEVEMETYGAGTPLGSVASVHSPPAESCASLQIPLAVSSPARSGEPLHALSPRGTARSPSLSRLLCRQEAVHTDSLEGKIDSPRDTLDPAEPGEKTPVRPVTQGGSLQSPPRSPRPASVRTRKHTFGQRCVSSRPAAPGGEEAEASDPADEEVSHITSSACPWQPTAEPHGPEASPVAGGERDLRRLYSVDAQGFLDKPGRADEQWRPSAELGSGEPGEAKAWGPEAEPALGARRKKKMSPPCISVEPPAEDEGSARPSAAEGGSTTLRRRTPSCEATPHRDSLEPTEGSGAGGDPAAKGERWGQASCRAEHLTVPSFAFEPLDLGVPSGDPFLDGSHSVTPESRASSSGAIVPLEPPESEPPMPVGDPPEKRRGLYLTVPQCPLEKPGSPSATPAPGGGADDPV
Plk1 PBD FP – inhibitors of human Plk1 polo box domain binding; P53350; Plk1 PBD phosphopeptide binding, fluorescence polarization; inhibition, %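 (tested at about 20 µM)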; 0.13% of 97,000 active; in the data active = inhibition above about 34%, passing the limit was not always enough
PLK1 inh – PLK1 (human) kinase inhibition. P53350. recombinant PLK1 kinase, TR-FRET peptide phosphorylation. inhibition, % at 10 µM. 0.53% of 97,000 active. AID 619;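 active = inhibition of 50% or more in the single-concentration screen; inactive = inhibition below 50%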
HIV Rev-RRE inh – inhibitors of HIV-1 Rev-RRE RNA interaction; Rev peptide-RRE RNA binding, FRET; inhibition, % at 8 µM; 0.79% of 97,000 active;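 active = inhibition above the screen-wide mean plus 3 SD, cut at about 35% in these data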
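Test system: Cy5-tagged RRE RNA duplex with fluorescein-tagged Rev peptide | Read-out: % inhibition of FRET ratio versus controls | Probe or stimulus: Labelled Rev peptide | Incubation: 5 min RNA-compound premix plus 15 min binding step, 25 °C | Technique: FRET fluorescence readout | Benchmarks: DMSO low control, neomycin B high control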
FAK inh – FAK (human) kinase inhibition. AID 727. biochemical FAK kinase activity assay. Q05397. inhibition, %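 (tested at 7 µM)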. 0.84% of 97,000 active; in the data active = inhibition above about 19%
PLK1 confirm – confirmation of human PLK1 kinase inhibitors | AID 744 | recombinant PLK1 kinase, TR-FRET peptide phosphorylation | 20% of 210 active | inhibition, % at 10 µM | shares compounds with PLK1 inh;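 active = inhibition at or above 50% in each of two repeat confirmation tests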
TR-FRET interf – Plk1 assay compound interference counter-screen hit. shares compounds with PLK1 inh. Plk1 TR-FRET assay interference, compound added post-reaction. inhibition (interference), % at 10 µM. 210 tested, under 10 active. AID 756;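 active = both duplicate runs show 50% or greater inhibition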
Redox H2O2 DR – counter-screen for Plk1 PBD inhibitors: redox cycling H2O2 generation; 120 tested, under 10 active; DTT; shares compounds with Plk1 PBD FP; EC50, µM; AID 876; call rule not given here
Each line names hits and unclear results; the compound was inactive in the other large screens (follow-up assays come after a bar, where shown); [ ] = dose if it differs, or a comment.

COc1cccc(OC)c1C(=O)N1CCN(c2ccccn2)CC1	Plk1 PBD FP 38 | Redox H2O2 DR inactive
Cc1ccccc1C(=O)Nc1cccc(C#N)c1	none
CCn1ncc(CN2CCN(C(=O)Nc3ccccc3C(=O)OC)CC2)c1C	Plk1 PBD FP 39 | Redox H2O2 DR inactive
O=C1CCC(C(=O)O)(c2ccccc2)C1 (stereo unspecified)	Plk1 PBD FP 46 (no result: Pyk2 oligo antag) | Redox H2O2 DR inactive
Cn1c(-c2cc3ccc(OC(=O)C(C)(C)C)cc3oc2=O)nc2ccccc21	Plk1 PBD FP 37 | Redox H2O2 DR inactive
Nc1ncnc(Nc2cccc(C(F)(F)F)c2)n1	PLK1 inh 76.7 | PLK1 confirm 73.8 | TR-FRET interf inactive
Nc1[nH]ncc1N=Nc1ccc(Cl)cc1	PLK1 inh 83 | PLK1 confirm 75 | TR-FRET interf inactive
Cc1ccc(NC(=O)CSc2nc3nc(C)cc(C)c3c(=O)[nH]2)cc1	PLK1 inh 73.0 | PLK1 confirm inactive | TR-FRET interf inactive
CCC(C)(C)NC(=O)/C=C/c1cccs1	none (no result: Cav3 T inh, Plk1 PBD FP, PLK1 inh, HIV Rev-RRE inh, FAK inh)
COc1cccc(-c2nnc(SCC(=O)Nc3ccc(S(N)(=O)=O)cc3)n2C)c1	PLK1 inh 110 | PLK1 confirm inactive | TR-FRET interf inactive
COc1ccc(-c2nsc3c(SCC(=O)Nc4cc(C)ccc4C)ncnc23)cc1	none (no result: Pyk2 oligo antag)
Cc1ccc(C(=O)Nc2cnc3sc(C)nn3c2=O)cc1	Plk1 PBD FP 34 | Redox H2O2 DR inactive
O=S1(=O)C=CC(Nc2ccccc2)C1 (stereo unspecified)	none
CCC(C)n1cnc2c(c1=O)c1nc3ccccc3nc1n2Cc1ccc2c(c1)OCO2 (stereo unspecified)	none (no result: Pyk2 oligo antag)
CC(C)(C)NC(=O)CC(CC(=O)O)c1ccccc1 (stereo unspecified)	Plk1 PBD FP 45 (no result: Pyk2 oligo antag) | Redox H2O2 DR inactive
c1ccc(NCc2nnc3n2CCCCC3)cc1	Plk1 PBD FP 45 | Redox H2O2 DR inactive
O=C(Cc1ccc(Cl)cc1)NCCN1CCCC1	Plk1 PBD FP 48 | Redox H2O2 DR inactive
CCC1=NN(C(=O)CCc2ccccc2)C(O)(C(F)(F)F)C1 (stereo unspecified)	none
CN1CCN(C(=O)Nc2cccc3ccccc23)CC1	none
CCn1ncc(/C=N/NC(=O)c2ccc3c(c2)OCO3)c1C	none
CCCN(CC(=O)Nc1c(C)cccc1CC)C(=O)SCC	none
Cn1c(N2CCOCC2)nc2c1c(=O)n(Cc1ccc(Cl)cc1)c(=O)n2C	none
CCc1cccc2c(C#N)cn(CC(=O)NCCOC)c12	none
COc1ccc(OC)c(C2C(C(=O)Nc3nc4ccccc4s3)=C(C)NC3=C2C(=O)CCC3)c1 (stereo unspecified)	Cav3 T inh -7.5
Cn1c(=O)c(NCCO)c2c3c(cccc31)C(=O)c1ccccc1-2	Cav3 T inh -9, Plk1 PBD FP 96, HIV Rev-RRE inh 142[fluorescence artefact?] | Redox H2O2 DR inactive
Cc1cc(=O)oc2cc(NC(=O)c3cc4ccccc4o3)ccc12	none (no result: Pyk2 oligo antag, Cav3 T inh)
COc1ccc(C(=O)CN2C(=O)C(C)(C)Oc3ccc(C(=O)N4CCCCCC4)cc32)cc1	none
COCCn1c(Cc2ccccc2)nnc1SCC(=O)NC(C)C	none
O=C(NC1(C(F)(F)F)NC(=O)N(CC2CCCCC2)C1=O)c1ccco1 (stereo unspecified)	Plk1 PBD FP 63 | Redox H2O2 DR inactive
Cc1ccccc1Oc1ncnc2oc(-c3ccccc3)cc12	Plk1 PBD FP 68 | Redox H2O2 DR inactive
Cc1cccc(-n2c(CCn3nc(C)c([N+](=O)[O-])c3C)n[nH]c2=S)c1	Plk1 PBD FP 46 | Redox H2O2 DR inactive
COc1cccc(-c2nc(CS(=O)CC(=O)NCc3ccccc3)c(C)o2)c1 (stereo unspecified)	PLK1 inh 71.5 (no result: Pyk2 oligo antag) | PLK1 confirm inactive | TR-FRET interf inactive
C/C(O)=C\c1nc2ccccc2oc1=O	PLK1 inh 124.3 | PLK1 confirm inactive | TR-FRET interf inactive
Cn1c(CN2CCCC2)nc2cc(NS(=O)(=O)c3ccc(Cl)cc3)ccc21	none
CC(Sc1nnc(-c2cccnc2)n1-c1ccccc1)C(=O)NCc1ccc2c(c1)OCO2 (stereo unspecified)	none
NC(=O)CSc1nnc(-c2ccncc2)n1-c1ccc(Cl)cc1	PLK1 inh 73 (no result: Pyk2 oligo antag) | PLK1 confirm inactive | TR-FRET interf inactive
COc1cccc(NC(=O)CN2C(=O)COc3ccc(Cl)cc32)c1	Cav3 T inh -5.4, PLK1 inh 76 (no result: Pyk2 oligo antag) | PLK1 confirm inactive | TR-FRET interf inactive
Cn1c(NC(=O)c2ccccc2Br)cc(=O)n(C)c1=O	none (no result: Pyk2 oligo antag, Plk1 PBD FP, PLK1 inh, HIV Rev-RRE inh, FAK inh)
Cc1nn2c3c(cnc2c1-c1ccccc1)C(=O)CC(C)C3 (stereo unspecified)	none (no result: Pyk2 oligo antag, Cav3 T inh)
Cc1ccc(S(=O)(=O)c2c(C)cc(C)nc2Cl)cc1	none
C=CCSc1nccc(-c2cc(Cl)sc2Cl)n1	Plk1 PBD FP 46 | Redox H2O2 DR inactive
Cn1c(=O)cc(OCC(=O)NCCCN2CCN(c3ccccc3F)CC2)c2ccccc21	none
COc1ccc(C(C)C)cc1S(=O)(=O)Nc1ccc(Cl)cn1	Plk1 PBD FP 47 | Redox H2O2 DR inactive
CCn1cc(C(=O)NCc2ccco2)c(=O)c2cc(S(=O)(=O)N3CCCCCC3)ccc21	none
CCCNC(=O)CS(=O)Cc1nc(-c2cccc(OC)c2)oc1C (stereo unspecified)	none (no result: Pyk2 oligo antag)
COc1ccc(Cn2c(=O)sc3ccccc32)cc1	Plk1 PBD FP 54 | Redox H2O2 DR inactive
Cc1ccc(C(=O)c2c[nH]c(C(=O)NCCCN3CCOCC3)c2)cc1	Plk1 PBD FP 58 | Redox H2O2 DR inactive
Cc1cc(C)n(-c2nnc3n2N=C(c2ccccc2)CS3)n1	Plk1 PBD FP 46 | Redox H2O2 DR inactive
O=C(c1oc(=O)c2ccccc2c1-c1ccccc1)N1CCC(O)CC1	PLK1 inh 77.6 (no result: Pyk2 oligo antag) | PLK1 confirm inactive | TR-FRET interf inactive
CCOC(=O)CSc1nnc(Cc2ccccc2)n1-c1ccc(C)cc1	none
CN(C)c1ccc(C(=O)Nc2nc3c(s2)CCCC3)cc1	Plk1 PBD FP 46 (no result: Pyk2 oligo antag) | Redox H2O2 DR inactive
COCCCn1c(SCC(=O)Nc2cccc(C(=O)OC)c2)nnc1-c1ccncc1	none
CSc1sc(C(=O)O)c(C)c1C(C)=O	none
CCN(CC)CCCN1C(=O)c2oc3ccccc3c(=O)c2C1c1cccc(OC)c1OC (stereo unspecified)	none
O=C(COc1ccccc1)Nc1nnc(-c2ccc(Cl)s2)o1	Cav3 T inh -4.8, PLK1 inh 72 (no result: Pyk2 oligo antag) | PLK1 confirm inactive | TR-FRET interf inactive
COc1ccc(OC)c2c(C)cc(NCCN3CCOCC3)nc12	none
COc1ccc(/C=C2\NC(=S)N(CC3CCCO3)C2=O)c(OC)c1C (stereo unspecified)	none
Cc1ccc(C(=O)O)cc1S(=O)(=O)N1CCSCC1	PLK1 inh 82 | PLK1 confirm inactive | TR-FRET interf inactive
Cc1ccc(-c2noc(C3CCCN(C(=O)c4c(F)cccc4F)C3)n2)cc1 (stereo unspecified)	PLK1 inh 124.7 | PLK1 confirm inactive | TR-FRET interf inactive
